For 14 molecules, PFA and ED50 results are on record in ChEMBL document CHEMBL1124808, “The synthesis and antiallergy activity of 1-(aryloxy)-4-(4-arylpiperazinyl)-2-butanol derivatives” (1990).

Structures are written as SMILES.

Assay type in all cases: functional
Test [1] concerns Rattus norvegicus. Briefly: Percent change in volume of foot edema of test compound to that of positive control was determined at a dose of 31.6 mg/kg in rat; -26/-81.
Test [2] relates to Rattus norvegicus. Kind of test: Percent change in volume of foot edema of test compound to that of positive control was determined at a dose of 31.6 mg/kg in rat; -26/-74.
For test [3], the system named is Rattus norvegicus. Kind of test: Percent change in volume of foot edema of test compound to that of positive control was determined at a dose of 31.6 mg/kg in rat.
The subject of test [4] is Rattus norvegicus. Briefly: Percent change in volume of foot edema of test compound to that of positive control was determined at a dose of 10 mg/kg in rat.
The species entered for the next test is Cavia porcellus. Briefly: Dose that protects 50% of guinea pig from collapse was determined in guinea pig anaphylaxis assay. Particulars: read-out: PD50. The procedure, abridged: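 Guinea pigs dosed by gavage (10 mL/kg) with compound in 0.5% Tween 80/water; reference theophylline 100 mg/kg po. At 1–24 h, exposed in chamber to aerosolized 1% (w/v) egg albumin at 10 L air/min for up to 5 min; protected if no collapse within 5 min. PD50 by Litchfield and Wilcoxon.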

In test [5] the test system is Rattus norvegicus. Kind of test: Percent change in volume of foot edema of test compound to that of positive control was determined at a dose of 10 mg/kg in rat; -67/-72.
The test system of test [6] is Rattus norvegicus. Briefly: Percent change in volume of foot edema of test compound to that of positive control was determined at a dose of 3.16 mg/kg in rat; -52/-79.
Test [7] concerns Rattus norvegicus. Briefly: Percent change in volume of foot edema of test compound to that of positive control was determined at a dose of 31.6 mg/kg in rat; -90/-79.
Test [8] has as its system Rattus norvegicus. Briefly: Percent change in volume of foot edema of test compound to that of positive control was determined at a dose of 10 mg/kg in rat; -70/-88.
For test [9], the system named is Rattus norvegicus. Briefly: Oral Antiallergic activity in the passive foot anaphylaxis (PFA) assay of various amines at the dose of 3.16 mg/kg; -42/-78.
Test [10] deals with Rattus norvegicus. Briefly: Percent change in volume of foot edema of test compound to that of positive control was determined at a dose of 31.6 mg/kg in rat; -91/-83.
For test [11], the system named is Rattus norvegicus. Kind of test: Percent change in volume of foot edema of test compound to that of positive control was determined at a dose of 10 mg/kg in rat; -72/-83.
In test [12] the test system is Rattus norvegicus. Briefly: Percent change in volume of foot edema of test compound to that of positive control was determined at a dose of 3.16 mg/kg in rat; -32/-93.
The test system of test [13] is Rattus norvegicus. Kind of test: Percent change in volume of foot edema of test compound to that of positive control was determined at a dose of 31.6 mg/kg in rat; -88/-83.
For test [14], the system named is Rattus norvegicus. Briefly: Percent change in volume of foot edema of test compound to that of positive control was determined at a dose of 31.6 mg/kg in rat; -24/-58.
Test [15] concerns Rattus norvegicus. Briefly: Percent change in volume of foot edema of test compound to that of positive control was determined at a dose of 10 mg/kg in rat; -39/-78.
In test [16] the test system is Rattus norvegicus. Kind of test: Percent change in volume of foot edema of test compound to that of positive control was determined at a dose of 31.6 mg/kg in rat; -70/-84.
For test [17], the system named is Rattus norvegicus. Kind of test: Percent change in volume of foot edema of test compound to that of positive control was determined at a dose of 10 mg/kg in rat; -50/-62.
Test [18] concerns Rattus norvegicus. Briefly: Percent change in volume of foot edema of test compound to that of positive control was determined at a dose of 3.16 mg/kg in rat; +22/-62.
Test [19] relates to Rattus norvegicus. Briefly: Percent change in volume of foot edema of test compound to that of positive control was determined at a dose of 31.6 mg/kg in rat; […]/-78.
Test [20] relates to Rattus norvegicus. Kind of test: Percent change in volume of foot edema of test compound to that of positive control was determined at a dose of 10 mg/kg in rat; -25/-44.
Test [21] has as its system Rattus norvegicus. Briefly: Percent change in volume of foot edema of test compound to that of positive control was determined at a dose of 31.6 mg/kg in rat; -49/-44.
Test [22] deals with Rattus norvegicus. Kind of test: Percent change in volume of foot edema of test compound to that of positive control was determined at a dose of 10 mg/kg in rat; -5/-59.
Test [23] relates to Rattus norvegicus. Kind of test: Percent change in volume of foot edema of test compound to that of positive control was determined at a dose of 31.6 mg/kg in rat; -54/-67.
In test [24] the test system is Rattus norvegicus. Kind of test: Percent change in volume of foot edema of test compound to that of positive control was determined at a dose of 10 mg/kg in rat; -41/-59.
Test [25] deals with Rattus norvegicus. Kind of test: Percent change in volume of foot edema of test compound to that of positive control was determined at a dose of 31.6 mg/kg in rat; -74/-67.
Test [26] concerns Rattus norvegicus. Kind of test: Percent change in volume of foot edema of test compound to that of positive control was determined at a dose of 31.6 mg/kg in rat; -29/-47.
The subject of test [27] is Rattus norvegicus. Briefly: Percent change in volume of foot edema of test compound to that of positive control was determined at a dose of 10 mg/kg in rat; -43/-81.
Test [28] has as its system Rattus norvegicus. Kind of test: Percent change in volume of foot edema of test compound to that of positive control was determined at a dose of 31.6 mg/kg in rat; -73/-65.

Regarding `O=C(O)C(=O)O.OC(CCN1CCCCC1)COc1ccccc1` (stereo unspecified), the PFA in the test with Rattus norvegicus [1] was -26.
In the test with Rattus norvegicus [2], `COc1cc(N2CCN(CCC(O)COc3ccccc3)CC2)cc(OC)c1OC.O=C(O)C(=O)O` (stereo unspecified) gave a PFA of -26.
Regarding `Cl.Cl.O=[N+]([O-])c1ccc(OCC(O)CCN2CCN(c3ccccc3)CC2)cc1` (stereo unspecified), the PFA in the test with Rattus norvegicus [3] is -92; with Rattus norvegicus [4] it was -28.
Consider `Cl.Cl.OC(CCN1CCN(c2ccccn2)CC1)COc1ccc(F)cc1` (stereo unspecified), for which the ED50 in the test listed under Cavia porcellus came out at 13.9 mg/kg. The PFA was -67 with Rattus norvegicus [5], -52 in the test with Rattus norvegicus [6] and -90 in the test with Rattus norvegicus [7].
Take `COc1ccc(N2CCN(CCC(O)COc3ccc(F)cc3)CC2)cc1.Cl` (stereo unspecified): in the test filed under Cavia porcellus, the ED50 is over 178 mg/kg. Also, the PFA is reported as -70 in the test on Rattus norvegicus [8], -42 in the test on Rattus norvegicus [9] and -91 with Rattus norvegicus [10].
With `Cl.OC(CCN1CCN(c2ccc(F)cc2)CC1)COc1ccc(F)cc1` (stereo unspecified), the ED50 in the test filed under Cavia porcellus worked out at 3.06 mg/kg. Also, the values for the PFA in the test on Rattus norvegicus [11], in the test with Rattus norvegicus [12] and in the test with Rattus norvegicus [13] were -72, -32 and -88, respectively.
The molecule `CN1CCN(CCC(O)COc2ccccc2)CC1.O=C(O)/C=C\C(=O)O` (stereo unspecified) showed a PFA in the test with Rattus norvegicus [14] of -24.
Regarding `O=C(O)/C=C\C(=O)O.O=C(O)/C=C\C(=O)O.OC(CCN1CCN(c2ccccn2)CC1)COc1ccccc1` (stereo unspecified), the PFA in the test with Rattus norvegicus [15] was -39; in the test on Rattus norvegicus [16], -70.
Take `Cc1cc(Cl)ccc1OCC(O)CCN1CCN(c2ccccc2)CC1.Cl.Cl` (stereo unspecified): the values for the PFA with Rattus norvegicus [17], in the test with Rattus norvegicus [18] and in the test on Rattus norvegicus [19] were -50, 22 and -69, respectively.
With `Cl.Cl.OC(CCN1CCN(c2ccccc2)CC1)COc1ccc(Cl)c(Cl)c1` (stereo unspecified), the PFA is recorded as -25 in the test with Rattus norvegicus [20] and -49 in the test with Rattus norvegicus [21].
With `Cl.Cl.OC(CCN1CCN(c2ccc(Cl)cc2)CC1)COc1ccc(Cl)cc1` (stereo unspecified), the PFA is on record as -5 with Rattus norvegicus [22] and -54 with Rattus norvegicus [23].
Take `Cc1cc(OCC(O)CCN2CCN(c3ccc(F)cc3)CC2)ccc1Cl.Cl.Cl` (stereo unspecified): the PFA in the test with Rattus norvegicus [24] is on record as -41; in the test on Rattus norvegicus [25], -74.
`OC(CCN1CCC(c2ccccc2)CC1)COc1ccccc1` (stereo unspecified) had a PFA in the test on Rattus norvegicus [26] of -29.
In the case of `OC(CCN1CCN(c2ccccc2)CC1)COc1ccc(F)cc1` (stereo unspecified), the PFA with Rattus norvegicus [27] is on record as -43; with Rattus norvegicus [28] it was -73.
